Measured values as given in ChEMBL document CHEMBL5230166, “Novel quinoline-piperazine hybrids: the design, synthesis and evaluation of antibacterial and antituberculosis properties” (RSC Med Chem, 2023).
Converted amounts (≈) assume the structure as drawn.

Assays:
Type in all cases: functional
[1] = system: Staphylococcus epidermidis; assay: Antibacterial activity against clinical isolate methicillin resistant Staphylococcus epidermidis AB 735 assessed as inhibition of bacterial growth incubated for 22 to 24 hrs; details: time 22-24 hrs
Staphylococcus aureus [2] = assay: Antibacterial activity against methicillin sensitive Staphylococcus aureus ATCC 29213 assessed as inhibition of bacterial growth incubated for 22 to 24 hrs; details: time 22-24 hrs
Procedure, shortened: (§1)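 Broth MIC referenced to an earlier protocol. Inocula come from mid-log cultures sub-cultured on soybean casein digest agar, adjusted to McFarland (~10⁸ CFU/mL), then diluted to ~10⁵ CFU/mL. Compounds and controls are serially diluted from 64 to 0.03 µg/mL. Tested in triplicate, read after 22–24 h at 37 °C. MIC is the lowest concentration with no visible growth.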

Enterococcus faecalis = assay: Antibacterial activity against vancomycin resistant Enterococcus faecalis ATCC 700802 assessed as inhibition of bacterial growth incubated for 22 to 24 hrs; details: time 22-24 hrs
Procedure, shortened: (§2)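 Broth microdilution MIC. Strains were subcultured on Soybean Casein Digest Agar, and inocula were taken from mid-log culture, adjusted to McFarland (~10⁸ CFU/mL), then diluted to ~10⁵ CFU/mL. Serial dilutions ran from 64 to 0.03 µg/mL. Plates were incubated 22–24 h at 37 °C, in triplicate. MIC was the lowest concentration with no visible growth.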

Klebsiella pneumoniae = assay: Antibacterial activity against clinical isolate Klebsiella pneumoniae AB 356 assessed as inhibition of bacterial growth incubated for 22 to 24 hrs; details: time 22-24 hrs
Escherichia coli = assay: Antibacterial activity against clinical isolate Escherichia coli AB 117 assessed as inhibition of bacterial growth incubated for 22 to 24 hrs; details: time 22-24 hrs
Pseudomonas aeruginosa = assay: Antibacterial activity against clinical isolate Pseudomonas aeruginosa AB 645 assessed as inhibition of bacterial growth incubated for 22 to 24 hrs; details: time 22-24 hrs
Staphylococcus aureus [3] = assay: Antibacterial activity against methicillin resistant Staphylococcus aureus ATCC 33591 assessed as inhibition of bacterial growth incubated for 22 to 24 hrs; details: time 22-24 hrs; procedure, shortened: as §2
[4] = system: Mycobacterium tuberculosis; assay: Antibacterial activity against Mycobacterium tuberculosis H37Rv ATCC 25618 assessed as inhibition of bacterial growth incubated for 2 days by CLSI protocol based broth microdilution method; details: H37Rv ATCC 25618, 48 h, time 2 day
Acinetobacter baumannii = assay: Antibacterial activity against clinical isolate Acinetobacter baumannii BAA 747 assessed as inhibition of bacterial growth incubated for 22 to 24 hrs; details: time 22-24 hrs
Moraxella catarrhalis = assay: Antibacterial activity against Moraxella catarrhalis ATCC 25238 assessed as inhibition of bacterial growth incubated for 22 to 24 hrs; details: time 22-24 hrs; procedure, shortened: as §1
Enterococcus faecium = assay: Antibacterial activity against Enterococcus faecium ATCC 49624 assessed as inhibition of bacterial growth incubated for 22 to 24 hrs; details: time 22-24 hrs; procedure, shortened: as §1
[5] = system: Mycolicibacterium smegmatis; assay: Antibacterial activity against Mycobacterium smegmatis ATCC 607 assessed as inhibition of bacterial growth incubated for 2 days by CLSI protocol based broth microdilution method; details: ATCC 607, 48 h, time 2 day
Procedure, shortened: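 CLSI broth microdilution in Middlebrook 7H9 with 10% ADC. Compounds are dissolved in DMSO at 4.0 mg/mL (stock) and serially diluted from 64 to 0.015 µg/mL. Inoculum is ~10⁵ CFU/mL, checked by plating on 7H11 agar. Rifampin and levofloxacin are positive controls; drug-free broth with DMSO is the negative control. Growth inhibition is read after 2 days at 37 °C as MIC.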

Row | SMILES | MIC [1] [µg/mL] | MIC (Staphylococcus aureus [2]) [µg/mL] | MIC (Enterococcus faecalis) [µg/mL] | MIC (Klebsiella pneumoniae) [µg/mL] | MIC (Escherichia coli) [µg/mL] | MIC (Pseudomonas aeruginosa) [µg/mL] | MIC (Staphylococcus aureus [3]) [µg/mL] | MIC [4] [µg/mL] | MIC (Acinetobacter baumannii) [µg/mL] | MIC (Moraxella catarrhalis) [µg/mL] | MIC (Enterococcus faecium) [µg/mL] | MIC [5] [µg/mL]
1 | COc1cc(CN2CCN(S(=O)(=O)c3ccc(Cl)cc3Cl)CC2)nc2ccc(F)cc12 | > 64 | > 64 | > 64 | > 64 | > 64 | > 64 | > 64 | > 64 | > 64 | > 64 | > 64 | > 64
2 | COc1cc(CN2CCN(S(=O)(=O)c3ccc(C)cc3)CC2)nc2ccc(F)cc12 | 32 (≈ 74.5 µM) | 64 (≈ 149 µM) | > 64 | > 64 | > 64 | > 64 | > 64 | > 64 | > 64 | 16 (≈ 37.3 µM) | > 64 | > 64
3 | COc1ccc2nc(CN3CCN(S(=O)(=O)c4ccc(NC(C)=O)cc4)CC3)cc(OC)c2c1 | > 64 | > 64 | > 64 | > 64 | > 64 | > 64 | > 64 | > 64 | > 64 | > 64 | > 64 | > 64
4 | COc1ccc2nc(CN3CCN(S(=O)(=O)c4ccccc4C(F)(F)F)CC3)cc(OC)c2c1 | 16 (≈ 32.3 µM) | 4 (≈ 8.07 µM) | 64 (≈ 129 µM) | > 64 | 16 (≈ 32.3 µM) | > 64 | 32 (≈ 64.6 µM) | > 64 | > 64 | 1 (≈ 2.02 µM) | 8 (≈ 16.1 µM) | > 64
5 | COc1ccc2nc(CN3CCN(S(=O)(=O)c4cccs4)CC3)cc(OC)c2c1 | > 64 | > 64 | > 64 | > 64 | > 64 | > 64 | > 64 | > 64 | > 64 | > 64 | > 64 | 32 (≈ 73.8 µM)
6 | COc1ccc2nc(CN3CCN(C(=O)c4ccccc4F)CC3)cc(OC)c2c1 | > 64 | > 64 | > 64 | > 64 | > 64 | > 64 | > 64 | > 64 | > 64 | > 64 | > 64 | > 64
7 | COc1ccc2nc(CN3CCN(S(=O)(=O)c4c(C)cc(C)cc4C)CC3)cc(OC)c2c1 | > 64 | > 64 | > 64 | > 64 | > 64 | > 64 | > 64 | > 64 | > 64 | > 64 | > 64 | > 64
8 | CNS(=O)(=O)N1CCN(Cc2cc(OC)c3cc(OC)ccc3n2)CC1 | > 64 | > 64 | > 64 | > 64 | > 64 | > 64 | > 64 | > 64 | > 64 | > 64 | > 64 | > 64
9 | COc1cccc(C(=O)N2CCN(Cc3cc(OC)c4cc(OC)ccc4n3)CC2)c1 | > 64 | > 64 | > 64 | > 64 | > 64 | > 64 | > 64 | > 64 | > 64 | > 64 | > 64 | > 64
10 | COc1ccc2nc(CN3CCN(C(=O)c4ccccc4OC)CC3)cc(OC)c2c1 | > 64 | > 64 | > 64 | > 64 | > 64 | > 64 | > 64 | > 64 | > 64 | > 64 | > 64 | > 64
11 | COc1ccc2nc(CN3CCN(C(=O)c4ccc(Cl)c(Cl)c4)CC3)cc(OC)c2c1 | > 64 | > 64 | > 64 | > 64 | > 64 | > 64 | > 64 | > 64 | > 64 | 64 (≈ 139 µM) | > 64 | > 64
12 | COc1ccc2nc(CN3CCN(S(=O)(=O)c4cccc5ccccc45)CC3)cc(OC)c2c1 | > 64 | > 64 | > 64 | > 64 | > 64 | > 64 | > 64 | > 64 | > 64 | > 64 | > 64 | > 64
13 | COc1ccc2nc(CN3CCN(C(=O)C4CCC4)CC3)cc(OC)c2c1 | > 64 | > 64 | > 64 | > 64 | > 64 | > 64 | > 64 | > 64 | > 64 | 2 (≈ 5.41 µM) | > 64 | > 64
14 | COc1ccc(S(=O)(=O)N2CCN(Cc3cc(OC)c4cc(F)ccc4n3)CC2)cc1 | > 64 | > 64 | > 64 | > 64 | > 64 | > 64 | > 64 | > 64 | > 64 | > 64 | > 64 | > 64
15 | COc1cc(CN2CCN(S(=O)(=O)c3ccc(NC(C)=O)cc3)CC2)nc2ccc(F)cc12 | 64 (≈ 135 µM) | > 64 | > 64 | > 64 | > 64 | > 64 | > 64 | > 64 | > 64 | 32 (≈ 67.7 µM) | > 64 | > 64
16 | COc1ccc2nc(CN3CCN(C(=O)c4c(Cl)cccc4Cl)CC3)cc(OC)c2c1 | > 64 | > 64 | > 64 | > 64 | > 64 | > 64 | > 64 | > 64 | > 64 | > 64 | > 64 | > 64
17 | COc1ccc2nc(CN3CCN(S(=O)(=O)c4c(F)c(F)c(F)c(F)c4F)CC3)cc(OC)c2c1 | > 64 | > 64 | > 64 | > 64 | > 64 | > 64 | > 64 | > 64 | > 64 | > 64 | > 64 | > 64
18 | COc1ccc2nc(CN3CCN(S(=O)(=O)c4ccc(F)cc4)CC3)cc(OC)c2c1 | > 64 | > 64 | > 64 | > 64 | > 64 | > 64 | > 64 | > 64 | > 64 | > 64 | > 64 | > 64
19 | COc1ccc2nc(CN3CCN(C(=O)c4ccc(Cl)cc4Cl)CC3)cc(OC)c2c1 | > 64 | > 64 | > 64 | > 64 | > 64 | > 64 | > 64 | > 64 | > 64 | > 64 | > 64 | > 64
20 | O=C(O)c1cn(C2CC2)c2cc(N3CCNCC3)c(F)cc2c1=O [CIPROFLOXACIN] |  | 0.5 (≈ 1.51 µM) | 0.5 (≈ 1.51 µM) |  |  |  | 1 (≈ 3.02 µM) |  |  | 0.03 (≈ 0.0905 µM) | 2 (≈ 6.04 µM) | 
21 | C[C@H]1COc2c(N3CCN(C)CC3)c(F)cc3c(=O)c(C(=O)O)cn1c23.C[C@H]1COc2c(N3CCN(C)CC3)c(F)cc3c(=O)c(C(=O)O)cn1c23.O [LEVOFLOXACIN] |  |  |  |  |  |  |  | 2 |  |  |  | 0.125
22 | CC(=O)NC[C@H]1CN(c2ccc(N3CCOCC3)c(F)c2)C(=O)O1 [LINEZOLID] | 8 (≈ 23.7 µM) |  |  | > 64 | 8 (≈ 23.7 µM) | > 64 |  |  | > 64 | 4 (≈ 11.9 µM) | 4 (≈ 11.9 µM) | 
23 | CO[C@H]1/C=C/O[C@@]2(C)Oc3c(C)c(O)c4c(O)c(c(/C=N/N5CCN(C)CC5)c(O)c4c3C2=O)NC(=O)/C(C)=C\C=C\[C@H](C)[C@H](O)[C@@H](C)[C@@H](O)[C@@H](C)[C@H](OC(C)=O)[C@@H]1C [RIFAMPIN] |  |  |  |  |  |  |  | 4 (≈ 4.86 µM) |  |  |  | 0.5 (≈ 0.608 µM)
24 | COc1cc(Cc2cnc(N)nc2N)cc(OC)c1OC [TRIMETHOPRIM] | > 8 | 4 (≈ 13.8 µM) | 0.25 (≈ 0.861 µM) | 2 (≈ 6.89 µM) | 16 (≈ 55.1 µM) | > 8 | 8 (≈ 27.6 µM) |  | > 8 | 4 (≈ 13.8 µM) | 0.03 (≈ 0.103 µM) | 
